Results published in ChEMBL document CHEMBL1687861, “Comazaphilones A-F, azaphilone derivatives from the marine sediment-derived fungus Penicillium commune QSD-17” (J Nat Prod, 2011).
Values after ≈ are worked out from the molar mass of the structure shown. Active and inactive are the calls of the source. No cut-off for these calls is given here.

What was measured:
Candida albicans = assay: Antimicrobial activity against Candida albicans after 18 hrs by broth microdilution method; assay type: functional
Method in brief: (§1)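 Broth microdilution MIC; inoculum 5 × 10^5 cfu/mL; compounds tested over 1024-1 μg/mL; plates incubated 18 h at 35 °C in ambient air; MIC taken as the read-out after incubation.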

Staphylococcus aureus = assay: Antimicrobial activity against methicillin-resistant Staphylococcus aureus after 18 hrs by broth microdilution method; assay type: functional
Method in brief: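 Broth microdilution MIC. Inoculum 5 × 10^5 cfu/mL. Concentration range 1024-1 μg/mL. Plates incubated 18 h at 35 °C in ambient air. The MIC was read at the end of incubation.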

Pseudomonas aeruginosa = assay: Antimicrobial activity against Pseudomonas aeruginosa after 18 hrs by broth microdilution method; assay type: functional; method in brief: as §1
Pseudomonas fluorescens = assay: Antimicrobial activity against Pseudomonas fluorescens after 18 hrs by broth microdilution method; assay type: functional; method in brief: as §1
Bacillus subtilis = assay: Antimicrobial activity against Bacillus subtilis after 18 hrs by broth microdilution method; assay type: functional; method in brief: as §1
SW1990 = assay: Cytotoxicity against human SW1990 cells; assay type: functional, cell-based
DU-145 = assay: Cytotoxicity against human DU145 cells; assay type: functional, cell-based
HepG2 = assay: Cytotoxicity against human HepG2 cells; assay type: functional, cell-based
HeLa = assay: Cytotoxicity against human HeLa cells; assay type: functional, cell-based
MCF7 = assay: Cytotoxicity against human MCF7 cells; assay type: functional, cell-based
NCI-H460 = assay: Cytotoxicity against human NCI-H460 cells; assay type: functional, cell-based
SMMC-7721 = assay: Cytotoxicity against human SMMC7721 cells; assay type: functional, cell-based

Compound | MIC (Candida albicans) | MIC (Staphylococcus aureus) [µg/mL] | MIC (Pseudomonas aeruginosa) [µg/mL] | MIC (Pseudomonas fluorescens) [µg/mL] | MIC (Bacillus subtilis) [µg/mL] | IC50 (SW1990) [µM] | Activity (DU-145) | Activity (HepG2) | Activity (HeLa) | Activity (MCF7) | Activity (NCI-H460) | Activity (SMMC-7721)
NYSTATIN | 2 µM | – | – | – | – | – | – | – | – | – | – | –
C/C=C/C1=CC2=C(CO1)C(=O)[C@](C)(O)[C@H](OC(=O)c1c(C)cc(O)c(O)c1OC)C2 [COMAZAPHILONE E] | > 256 µg/mL | > 256 | > 256 | 32 (≈ 76.8 µM) | 16 (≈ 38.4 µM) | 26 | – | – | – | – | – | –
O=c1[nH]cc(F)c(=O)[nH]1 [FLUOROURACIL] | – | – | – | – | – | 120 | – | – | – | – | – | –
CC1(C)S[C@@H]2[C@H](NC(=O)[C@H](N)c3ccccc3)C(=O)N2[C@H]1C(=O)O [AMPICILLIN] | – | 8 (≈ 22.9 µM) | 2 (≈ 5.72 µM) | 4 (≈ 11.4 µM) | 4 (≈ 11.4 µM) | – | – | – | – | – | – | –
CCCC1=CC2=C(CO1)C(=O)[C@](C)(OC(=O)c1c(C)cc(O)cc1OC)[C@H](O)C2 [COMAZAPHILONE A] | > 256 µg/mL | > 256 | > 256 | > 256 | > 256 | – | inactive | inactive | inactive | inactive | inactive | inactive
C/C=C/C1=CC2=C(CO1)C(=O)[C@](C)(O)[C@H](OC(=O)c1c(C)cc(O)cc1O)C2 [COMAZAPHILONE D] | > 256 µg/mL | 32 (≈ 82.8 µM) | > 256 | 16 (≈ 41.4 µM) | > 256 | 51 | – | – | – | – | – | –
C/C=C/C1=CC2=C(CO1)C(=O)[C@](C)(OC(=O)c1c(C)cc(O)c(O)c1OC)[C@H](O)C2 [COMAZAPHILONE C] | > 256 µg/mL | 16 (≈ 38.4 µM) | > 256 | 64 (≈ 154 µM) | 32 (≈ 76.8 µM) | – | inactive | inactive | inactive | inactive | inactive | inactive
CCCC1=CC2=C(CO1)C(=O)[C@](C)(OC(=O)c1c(C)cc(O)c(O)c1OC)[C@H](O)C2 [COMAZAPHILONE B] | > 256 µg/mL | 128 (≈ 306 µM) | > 256 | 128 (≈ 306 µM) | 64 (≈ 153 µM) | – | inactive | inactive | inactive | inactive | inactive | inactive
CCCC1=CC2=C(CO1)C(=O)[C@](C)(O)[C@H](OC(=O)c1c(C)cc(O)c(O)c1OC)C2 [COMAZAPHILONE F] | > 256 µg/mL | 128 (≈ 306 µM) | > 256 | 64 (≈ 153 µM) | 128 (≈ 306 µM) | 53 | – | – | – | – | – | –
